Redox H2O2 prof: compounds producing H2O2 with reducing agent – biochemical, NIH compound library profiling, artefact control for MLSCN library redox annotation, primary screen. activation, % at 10 µM. AID 878. 200,000 tested, 0.03% active. DTT-dependent redox cycling H2O2, phenol red/HRP absorbance; 100% = 100 µM peroxide control, 0% = buffer;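 active = activation of at least 50% relative to the plate's high and low controls in the primary single-dose screen; inactive = activation below 50%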;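 also: compound incubated with DTT at 0.8 mM final as the reducing agent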
MPTP block: permeability transition pore inhibition; isolated mouse mitochondria, Ca2+ swelling absorbance, 30 min; inhibition, % at 10 µM; 360,000 tested, 1.4% active;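 active = inhibition of 50% or more, scaled per plate between neutral and stimulator controls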;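 also: 0% = DMSO wells given calcium and 100% = 1 mM EGTA wells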
T cruzi inh: T. cruzi replication inhibition; T. cruzi beta-gal in NIH3T3, luminescence, 90 h; AID 1885; inhibition, % (concentration not given with the values); 300,000 tested, 1.4% active;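 active = mean inhibition across valid replicates above about 55%, limit read from the data; inconclusive = mean below that limit but half or more replicates reach it; inactive = mean below it, under half of replicates reach it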;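 also: signal also drops with host cell toxicity which is not excluded here; 0% = plate median of DMSO wells and 100% = zero luminescence signal; higher percent means less beta-gal luminescence so fewer parasites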
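System – NIH/3T3 host cells with β-galactosidase reporter T. cruzi · Doses – single 50 nL compound addition per well in DMSO · Reagent – 5000 T. cruzi trypomastigotes/well · Medium – Low-serum DMEM with 2% FBS · Timing – ≥90 h infection period, 3 h prior cell attachment · Evaluation – parasite load inhibition, % · Technique – GalScreen luminescence, 60 min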
Lmaj promast: inhibitors of Leishmania major promastigote growth | 200,000 tested, 9% active | Leishmania major promastigotes, resazurin fluorescence viability | inhibition, % at 10 µM; in the data active = inhibition above about 50%;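 also: promastigotes grown with compound for 44 hours at 28 °C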
Lipid droplet: hepatic lipid droplet formation modulation; AML12 mouse hepatocytes, oleate lipid droplets, BODIPY imaging; inhibition, % at 6.5 µM; 240,000 tested, 0.4% active; AID 1656;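 active = lipid droplet intensity inhibited by at least 50%, with more than 500 cells counted; inconclusive = wells with under 300 cells, treated as cytotoxic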
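Assay system: AML12 hepatocytes (mouse) / Also added: 100 µM oleic acid challenge / Times: overnight treatment with compound plus oleate / Detection: high-content imaging of BODIPY-stained droplets and DAPI nuclei / Evaluation: % inhibition of lipid droplet signal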
Lmaj promast 1uM: inhibitors of Leishmania major promastigote growth, repeat at 1 uM | shares compounds with Lmaj promast | L. major promastigote growth, resazurin fluorescence, 48 h | 1,100 tested, 13% active | inhibition, % at 1 µM;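 active = inhibition above about 50% in both repeat tests, limit read from the data; inconclusive = one repeat under the set limit, the other over it; inactive = both repeats under the set limit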
Numbers without * were called inactive; ? = inconclusive; . = no result shown. Shown is part of a subset that was picked to be rich in hits.

SMILES	Redox H2O2 prof	MPTP block	T cruzi inh	Lmaj promast	Lipid droplet	Lmaj promast 1uM
C=CCS(=O)(=O)c1nc2ccccc2s1	0.7	-1.1	-36.4	100.5*	.	10.1
CC(C)CCN(C)c1ccc(/C=N/n2cnnc2)cc1	-0.1	-1.5	29.4	82.0*	-9.5	-0.5
COc1ccc(-c2cc(Nc3ccccc3NC(=O)C(F)(F)F)n(CCC#N)n2)cc1	0.2	3.3	1.8	62.6*	-1.7	-13.9
CCOC(=O)c1[nH]c2ccc(OC)cc2c1NS(=O)(=O)c1ccc(OC)cc1OC	-0.1	2.2	6.4	13.1	.	.
Cc1cc(C)c(C(=O)c2ccc(C(=O)N(C(C)C)C(C)C)cc2)c(C)c1	-0.1	0.2	20.5	85.5*	-29.0	-11.1
CCOC(=O)c1cnn(-c2nc(SC)nc3sc4c(c23)CCCC4)c1N	0.1	1.3	37.9	59.7*	-0.8	-0.7
Cc1cc2c(cc1S(=O)(=O)NCc1ccccc1)n(C)c(=O)c(=O)n2C	.	-3.2	-14.9	.	-2.0	.
CC(=O)Oc1ccc2ccccc2c1C(NC(=O)Cc1ccccc1)c1ccccc1Cl (stereo unspecified)	-0.9	7.2	31.5	54.8*	.	-23.0
CCCOP(=O)(OCCC)c1c([N+](=O)[O-])cc(C(F)(F)F)cc1[N+](=O)[O-]	-0.1	3.2	-10.1	53.6*	-7.8	0.6
CCOC(=O)c1nc2cc3n(c(C)c-2c1C)C(C)C(C)=C3C (stereo unspecified)	-4.7	0.1	.	66.5*	3.2	-12.3
CC1CCCN(S(=O)(=O)c2ccc(S(=O)(=O)N3CCCN(Cc4ccccc4)C3)cc2)C1 (stereo unspecified)	.	-0.1	?	.	.	.
Cc1ccccc1NC1=C/C(=N\S(=O)(=O)c2cccs2)c2ccccc2C1=O	0.9	18.7	57.5*	100.5*	25.5	96.9*
CCC(C)NC(=O)CNC(=S)N(Cc1ccccc1)Cc1cccnc1 (stereo unspecified)	1.5	-0.2	49.9	75.4*	17.0	-7.1
Cc1ccc(C)c(S(=O)(=O)NCc2ccncc2)c1	-4.5	7.1	0.6	-2.6	.	.
O=C1CSC(c2cn(-c3ccccc3)nc2-c2cc3ccccc3oc2=O)N1Cc1ccccc1 (stereo unspecified)	-0.2	0.6	41.8	61.5*	17.4	0.8
C/C(N)=C(/C#N)C(=O)CSc1nnc(Nc2ccccc2)s1	-1.2	2.5	14.9	54.4*	1.6	-15.1
CCC(C)(C)c1ccc(Oc2ccc(N)cc2)cc1	-0.2	8.8	12.1	95.0*	1.7	14.5
CCOC(=O)c1cccc(OS(=O)(=O)Cc2ccccc2)c1	.	1.8	-7.3	.	.	.
Cn1cc(CNCc2cn[nH]c2-c2ccc(F)cc2)c(-c2ccc3c(c2)OCCO3)n1	-0.9	2.5	-12.2	3.1	9.7	.
CC(=O)c1cccc(NC(=O)C2(C)Cc3c(-c4cccc(C(F)(F)F)c4)ccnc3O2)c1 (stereo unspecified)	.	0.1	.	.	.	.
Cc1ccc(C(C2=C(O)CC(C)(C)CC2=O)C2C(=O)CC(C)(C)CC2=O)s1 (stereo unspecified)	-9.5	2.3	-14.7	-0.9	.	.
COc1ccccc1-n1cnc2c(c1=O)c1nc3ccccc3nc1n2-c1ccc(C)c(C)c1	0.7	0.3	31.3	97.5*	1.1	96.6*
c1ccc(C(=C2CCCO2)c2ccccc2)cc1	.	0.0	.	.	.	.
O=C(O)c1cc2c(s1)-c1ccccc1CC2	0.3	-0.5	4.3	53.0*	3.5	-11.8
O=C(COC(=O)CCS(=O)(=O)c1ccc(F)cc1)NC1CCCCC1	.	-0.7	.	.	.	.
SMILES	Redox H2O2 prof	MPTP block	T cruzi inh	Lmaj promast	Lipid droplet	Lmaj promast 1uM
Cc1cc(C)c(C#N)c(SCC(=O)c2cc(C)n(CCc3ccccc3)c2C)n1	3.3	1.0	?	31.1	.	.
Cc1ccc(C2=CSC3=NNC4(CCCCC4)NN23)cc1	-0.1	-1.2	18.1	55.1*	4.5	-12.0
COc1ccc(-n2c(C)cc(C(=O)CSc3nn4c(=O)c(C(C)(C)C)nnc4s3)c2C)cc1	0.3	5.3	40.2	64.0*	.	6.3
FC(F)(F)c1nc(NCc2cccnc2)c2ccccc2n1	.	0.3	-8.8	.	-3.6	.
CN(C(=O)c1ccc2c(c1)SC1=NS(=O)(=O)CCN12)C(c1ccccc1)c1ccccc1	-0.1	0.5	-32.3	74.7*	-5.8	-17.3
Cc1ccc(NC(=O)CN2CCN(C(=O)c3ccco3)CC2)cc1S(=O)(=O)N(C)C	.	-2.2	.	.	.	.
O=S(=O)(CCSc1nc2ccccc2s1)c1nc2ccccc2s1	-0.5	2.0	29.4	100.5*	-21.8	53.8*
Cc1[nH]c2ccc(-c3nnc(SCC(=O)c4ccc(F)cc4)o3)cc2c1C	-0.1	0.4	32.8	4.6	.	.
CCN(CC)CCN(C)C1CCC(c2ccccc2)CC1 (stereo unspecified)	-0.7	0.0	.	94.2*	-6.9	75.5*
O=C(OCc1ccccc1)N1CCOCCOCCN(C(=O)OCc2ccccc2)CCOCCOCC1	2.3	0.7	16.7	60.9*	.	-4.4
O=C(c1cc(C2CC2)nn1-c1ccccc1)N1CCN(c2ccc(O)cc2)CC1	.	-0.4	.	.	.	.
O=C(CCN1CCOCC1)NC1CCCN(Cc2ccccc2F)C1 (stereo unspecified)	.	1.6	-1.9	.	0.0	.
COC(=O)Cc1c[nH]c2cccc(OCC(O)CN(Cc3ccccc3)C(C)C)c12 (stereo unspecified)	0.4	1.2	10.2	98.0*	-3.7	-14.1
COc1ccc2c(c1)OCC1=C2CCC2(C)C(=O)CC=C12 (stereo unspecified)	2.8	.	0.6	51.8*	30.3	23.0
Cn1ncc2c(Nc3cccc([N+](=O)[O-])c3)ncnc21	.	-0.3	-11.7	.	11.2	.
Cc1ccc(S(=O)(=O)Cn2nnnc2CN(Cc2ccco2)CC2CCCO2)cc1 (stereo unspecified)	2.2	-3.7	11.0	53.0*	-28.0	-5.6
CCOC(=O)c1ccccc1NC(=O)c1ccccc1N(C)S(C)(=O)=O	-4.0	-0.2	-3.6	89.7*	-0.8	-3.2
COc1ccc(N2CCN(C(=S)Nc3cccc(OC)c3)CC2)cc1	.	0.5	5.1	.	-6.5	.
O=C(CNC(=O)N1CC(=O)Nc2ccccc21)Nc1ccc(F)c(Cl)c1	.	-0.9	-4.1	.	-16.3	.
CC(NC(=O)N1CCN(c2ccccc2F)CC1)c1ccc(F)c(F)c1 (stereo unspecified)	.	0.7	7.6	.	-1.1	.
O=C(NC1CCCC1)C(c1cccs1)N(C(=O)c1csnn1)c1ccccc1F (stereo unspecified)	.	0.1	-9.2	.	-0.2	.
Cc1nnc(NC(=O)CSc2ccccc2N)s1	.	3.0	-8.8	.	-0.7	.
O=[N+]([O-])c1ccc(C=CC=Cc2ccccc2)cc1	.	2.8	.	.	.	.
CNCCC(Oc1ccc(C(F)(F)F)cc1)c1ccccc1 (stereo unspecified)	-0.5	.	15.4	89.9*	-6.6	-19.5
Cc1ccccc1-c1cc(C(=O)NCc2cccc(Br)c2)nn1CC1CC(c2cccc([N+](=O)[O-])c2)=NO1 (stereo unspecified)	.	0.4	.	.	.	.
